Test results from ChEMBL document CHEMBL4387722.

Tests used:
[1] = biological target: T1, Phosphotyrosine protein phosphatase (Mycobacterium tuberculosis, UniProt A0A045ISB3); test: Inhibition of Mycobacterium tuberculosis His-tagged PtpB expressed in Escherichia coli Rosetta 2 (DE3) using pNPP as substrate after 30 mins by spectrophotometric method
T1 sequence (A0A045ISB3 whole entry): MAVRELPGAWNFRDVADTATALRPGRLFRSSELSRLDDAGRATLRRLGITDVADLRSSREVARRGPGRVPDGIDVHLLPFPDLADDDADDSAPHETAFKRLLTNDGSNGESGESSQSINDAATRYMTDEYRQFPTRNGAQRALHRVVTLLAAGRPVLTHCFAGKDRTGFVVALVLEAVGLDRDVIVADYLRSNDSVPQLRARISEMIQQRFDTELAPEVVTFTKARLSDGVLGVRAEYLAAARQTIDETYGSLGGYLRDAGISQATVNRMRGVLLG

[2] = biological target: T2, Tyrosine-protein phosphatase non-receptor type 1 (Homo sapiens, UniProt P18031); test: Inhibition of human PTPN1 expressed in Escherichia coli Rosetta 2 (DE3) using pNPP as substrate after 45 mins by spectrophotometric method
T2 sequence (P18031 whole entry): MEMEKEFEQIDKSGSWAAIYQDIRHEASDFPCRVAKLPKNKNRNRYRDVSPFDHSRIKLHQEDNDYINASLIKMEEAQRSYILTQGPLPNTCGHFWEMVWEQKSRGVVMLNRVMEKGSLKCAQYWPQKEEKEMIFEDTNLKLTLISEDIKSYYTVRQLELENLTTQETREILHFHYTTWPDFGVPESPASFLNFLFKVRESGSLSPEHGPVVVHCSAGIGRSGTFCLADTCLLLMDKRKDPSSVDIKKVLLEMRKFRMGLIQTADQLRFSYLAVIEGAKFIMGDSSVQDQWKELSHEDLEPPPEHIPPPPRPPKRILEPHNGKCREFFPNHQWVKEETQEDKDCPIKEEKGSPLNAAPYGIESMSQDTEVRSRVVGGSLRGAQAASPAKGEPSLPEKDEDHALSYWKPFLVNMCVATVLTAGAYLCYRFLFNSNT

[3] = biological target: T3, Tyrosine-protein phosphatase non-receptor type 2 (Homo sapiens, UniProt P17706); test: Inhibition of human PTPN2 expressed in Escherichia coli Rosetta 2 (DE3) using pNPP as substrate after 45 mins by spectrophotometric method
T3 sequence (P17706 whole entry): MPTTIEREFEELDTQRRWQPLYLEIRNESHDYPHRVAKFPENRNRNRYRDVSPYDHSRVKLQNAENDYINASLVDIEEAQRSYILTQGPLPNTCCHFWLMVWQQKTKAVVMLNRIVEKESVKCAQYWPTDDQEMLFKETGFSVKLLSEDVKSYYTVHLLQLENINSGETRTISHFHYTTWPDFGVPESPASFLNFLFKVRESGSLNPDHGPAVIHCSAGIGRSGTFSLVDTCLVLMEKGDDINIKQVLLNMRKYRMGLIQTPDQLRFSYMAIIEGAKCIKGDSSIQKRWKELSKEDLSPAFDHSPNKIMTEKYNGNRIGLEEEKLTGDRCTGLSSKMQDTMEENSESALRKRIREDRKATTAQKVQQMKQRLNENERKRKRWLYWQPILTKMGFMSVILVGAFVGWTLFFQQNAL

[4] = biological target: T4, Tyrosine-protein phosphatase non-receptor type 5 (Homo sapiens, UniProt P54829); test: Inhibition of human PTPN5 expressed in Escherichia coli Rosetta 2 (DE3) using pNPP as substrate after 45 mins by spectrophotometric method
T4 sequence (P54829 whole entry): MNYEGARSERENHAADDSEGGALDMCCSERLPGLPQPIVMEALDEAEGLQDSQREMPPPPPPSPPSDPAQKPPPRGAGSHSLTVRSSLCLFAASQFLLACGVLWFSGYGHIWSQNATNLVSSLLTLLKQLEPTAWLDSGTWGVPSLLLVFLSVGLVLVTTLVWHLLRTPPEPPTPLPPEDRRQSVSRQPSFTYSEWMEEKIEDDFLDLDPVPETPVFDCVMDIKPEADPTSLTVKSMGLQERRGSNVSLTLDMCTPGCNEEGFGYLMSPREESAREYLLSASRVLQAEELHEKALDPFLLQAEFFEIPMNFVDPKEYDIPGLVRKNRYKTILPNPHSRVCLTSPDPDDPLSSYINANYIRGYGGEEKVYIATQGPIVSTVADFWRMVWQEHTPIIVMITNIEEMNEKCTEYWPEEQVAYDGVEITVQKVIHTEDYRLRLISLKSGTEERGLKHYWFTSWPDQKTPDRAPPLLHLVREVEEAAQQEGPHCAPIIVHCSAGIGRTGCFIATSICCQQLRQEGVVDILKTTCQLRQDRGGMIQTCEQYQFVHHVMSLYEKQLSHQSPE

[5] = test system: Mycobacterium tuberculosis; test: Antitubercular activity against Mycobacterium tuberculosis H37Rv after 5 days at 200 uM relative to control; format: functional; settings: 120 h
Method in brief: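 M. tuberculosis grown in liquid culture with compound at a fixed 200 μM for 5 days. Growth inhibition expressed as percent of control.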

[6] = Inhibition of refolded rhodanese (unknown origin) preincubated with Escherichia coli GroEL/GroES for 60 mins by measuring rhodanese enzyme activity followed by compound addition by Fe(SCN)3 dye based spectrometric analysis; parameters: species or system Homo sapiens
[7] = biological target: T5, Malate dehydrogenase, mitochondrial (Sus scrofa, UniProt P00346); test: Inhibition of refolded pig heart mitochondrial MDH preincubated with Escherichia coli GroEL/GroES for 45 mins using sodium mesoxalate as substrate followed by compound addition and measured after 20 to 30 mins by spectrometric analysis
T5 sequence (P00346 whole entry): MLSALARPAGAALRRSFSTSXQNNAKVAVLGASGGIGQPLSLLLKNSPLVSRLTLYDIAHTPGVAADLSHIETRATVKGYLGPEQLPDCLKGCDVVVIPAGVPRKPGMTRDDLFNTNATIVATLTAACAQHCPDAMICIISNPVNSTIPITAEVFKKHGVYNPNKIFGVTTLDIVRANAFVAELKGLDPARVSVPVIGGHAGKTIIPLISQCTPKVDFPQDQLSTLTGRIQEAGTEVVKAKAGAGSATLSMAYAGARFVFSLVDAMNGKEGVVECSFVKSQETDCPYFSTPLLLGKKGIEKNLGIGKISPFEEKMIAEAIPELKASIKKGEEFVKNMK

E. coli GroEL/ES [8] = biological target: T6, E. coli GroEL/ES (Escherichia coli, UniProt P0A6F5); test: Inhibition of Escherichia coli GroEL expressed in Escherichia coli DH5alpha/Escherichia coli GroES expressed in Escherichia coli BL21 (DE3) assessed as reduction in GroEL/GroES-mediated denatured rhodanese refolding by measuring rhodanese enzyme activity after 45 mins by Fe(SCN)3 dye based spectrometric analysis
T6 sequence (P0A6F5 whole entry, looked up): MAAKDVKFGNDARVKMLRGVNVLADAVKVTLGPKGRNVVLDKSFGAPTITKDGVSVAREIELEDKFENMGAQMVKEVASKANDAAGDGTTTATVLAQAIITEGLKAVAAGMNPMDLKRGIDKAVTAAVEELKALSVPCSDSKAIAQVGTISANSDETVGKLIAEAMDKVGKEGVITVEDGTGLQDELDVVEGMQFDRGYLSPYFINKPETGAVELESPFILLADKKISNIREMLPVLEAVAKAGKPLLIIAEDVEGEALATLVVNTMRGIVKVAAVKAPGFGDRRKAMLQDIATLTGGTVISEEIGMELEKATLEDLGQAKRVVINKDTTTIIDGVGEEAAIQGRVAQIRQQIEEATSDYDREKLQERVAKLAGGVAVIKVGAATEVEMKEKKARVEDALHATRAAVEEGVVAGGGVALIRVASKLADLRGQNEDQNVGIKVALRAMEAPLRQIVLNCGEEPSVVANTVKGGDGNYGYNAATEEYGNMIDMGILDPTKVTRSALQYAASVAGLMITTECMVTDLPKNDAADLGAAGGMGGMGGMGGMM

E. coli GroEL/ES [9] = biological target: T6, E. coli GroEL/ES; test: Inhibition of Escherichia coli GroEL expressed in Escherichia coliDH5alpha/Escherichia coli GroES expressed in Escherichia coli BL21 (DE3) assessed as reduction in GroEL/GroES-mediated denatured pig heart mitochondrial MDH refolding by measuring MDH enzyme activity using sodium mesoxalate as substrate after 20 to 40 mins by spectrometric analysis
HSP60/HSP10 = HSP60/HSP10 (Homo sapiens, UniProt P10809); test: Inhibition of human HSP60 expressed in Escherichia coli Rosetta 2(DE3)/human HSP10 expressed in Escherichia coli Rosetta 2(DE3) pLysS cells assessed as reduction in HSP60/HSP10-mediated denatured pig heart mitochondrial MDH refolding by measuring MDH enzyme activity using sodium mesoxalate as substrate after 40 to 60 mins by spectrometric analysis
HSP60/HSP10, sequence (P10809 whole entry): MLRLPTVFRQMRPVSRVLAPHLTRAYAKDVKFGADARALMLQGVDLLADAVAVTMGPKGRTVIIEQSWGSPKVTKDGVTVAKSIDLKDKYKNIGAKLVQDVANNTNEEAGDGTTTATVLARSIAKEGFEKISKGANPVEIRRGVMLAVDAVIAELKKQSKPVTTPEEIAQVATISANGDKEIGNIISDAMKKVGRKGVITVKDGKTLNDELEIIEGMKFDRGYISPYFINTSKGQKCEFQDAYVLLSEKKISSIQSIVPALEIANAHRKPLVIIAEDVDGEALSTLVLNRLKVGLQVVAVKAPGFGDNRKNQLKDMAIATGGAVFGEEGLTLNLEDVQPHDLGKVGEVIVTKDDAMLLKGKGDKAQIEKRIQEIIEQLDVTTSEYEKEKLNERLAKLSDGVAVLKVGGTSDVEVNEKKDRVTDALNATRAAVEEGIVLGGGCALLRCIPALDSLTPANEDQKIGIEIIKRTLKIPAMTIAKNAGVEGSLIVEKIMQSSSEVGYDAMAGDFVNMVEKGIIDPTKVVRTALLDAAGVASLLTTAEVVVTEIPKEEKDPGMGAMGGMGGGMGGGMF
HSP60/HSP10, sequence (P61604 whole entry, further chain): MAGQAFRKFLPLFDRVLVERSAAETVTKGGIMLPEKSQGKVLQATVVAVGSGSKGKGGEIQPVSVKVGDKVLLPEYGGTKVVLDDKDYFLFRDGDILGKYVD

[10] = Cytotoxicity against human THLE3 cells assessed as reduction in cell viability after 48 hrs by Alamar blue assay; format: cell-based
Method in brief: (§1)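 Alamar Blue viability read-out. Human liver (THLE-3) and kidney (HEK 293) cells incubated with compound for 48 h. Tested in dose-response to derive CC50.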

[11] = Cytotoxicity against human HEK293 cells assessed as reduction in cell viability after 48 hrs by Alamar blue assay; format: cell-based; method in brief: as §1

SMILES | IC50 [1] [µM] | IC50 [2] [µM] | IC50 [3] [µM] | IC50 [4] [µM] | inhibition at 200 µM [5] [%] | IC50 [6] [µM] | IC50 [7] [µM] | IC50 (E. coli GroEL/ES [8]) [µM] | IC50 (E. coli GroEL/ES [9]) [µM] | IC50 (HSP60/HSP10) [µM] | CC50 at 48 h [10] [µM] | CC50 at 48 h [11] [µM]
O=S(=O)(Nc1ccc2oc(-c3ccccc3)nc2c1)c1ccccc1F | 80 | 59 | 69 | 44 | 12 | > 100 | > 63 | 171 | > 100 | > 100 | 53 | 72
COc1ccc(Cl)cc1S(=O)(=O)Nc1ccc2oc(-c3ccccc3)nc2c1 | 31 | 27 | 25 | 37 | 0 | > 100 | > 63 | 105 | 81 | > 100 | 31 | 74
O=S(=O)(Nc1ccc2oc(-c3ccccc3)nc2c1)c1ccc(C(F)(F)F)cc1 | 26 | 36 | 44 | 27 | 0 | > 100 | > 63 | 159 | 64 | > 100 | 49 | 74
O=S(=O)(Nc1ccc2oc(-c3ccccc3)nc2c1)c1ccc(Cl)cc1 | 56 | 44 | 35 | 26 | 0 | > 100 | > 63 | 149 | > 100 | > 100 | 40 | 65
Cc1ccc(S(=O)(=O)Nc2ccc(-c3nc4ccccc4o3)cc2)cc1 | 52 | 42 | 49 | 45 | 28 | > 100 | > 63 | 157 | > 100 | > 100 | 82 | 88
O=S(=O)(Nc1ccc2oc(-c3ccccc3)nc2c1)c1ccccc1C(F)(F)F | 58 | 44 | 55 | 37 | 45 | > 100 | > 63 | 162 | 92 | > 100 | 59 | 80
O=S(=O)(Nc1ccc(-c2nc3ccccc3o2)cc1)c1cccc(Cl)c1 | 43 | 37 | 67 | 545 | 33 | > 100 | > 63 | 168 | 79 | 54 | 83 | > 100
O=S(=O)(Nc1ccc2oc(-c3ccccc3)nc2c1)c1ccccc1Cl | 50 | 40 | 42 | 35 | 13 | > 100 | > 63 | 103 | 90 | > 100 | 43 | 73
O=S(=O)(Nc1ccc(-c2nc3ccccc3o2)cc1)c1ccc(Cl)cc1 | 46 | 43 | 42 | 36 | 7 | > 100 | > 63 | 151 | > 100 | 61 | 81 | > 100
O=S(=O)(Nc1ccc(-c2nc3ccccc3o2)cc1)c1ccc(Cl)c(Cl)c1 | 25 | 29 | 33 | 30 | 37 | > 100 | > 63 | 104 | 43 | 25 | 84 | > 100
O=S(=O)(Nc1ccc(-c2nc3ccccc3o2)cc1)c1ccccc1Cl | 47 | 59 | 64 | 51 | 11 | > 100 | > 63 | 171 | 86 | > 100 | > 100 | > 100
O=S(=O)(Nc1ccc(-c2nc3ccccc3o2)cc1)c1ccccc1F | 85 | 55 | 80 | 70 | 8 | > 100 | > 63 | 180 | > 100 | > 100 | > 100 | > 100
O=[N+]([O-])c1cc(S(=O)(=O)Nc2ccc3oc(-c4ccccc4)nc3c2)ccc1Cl | 33 | 35 | 40 | 32 | 1 | > 100 | > 63 | 18 | 16 | 17 | 25 | 90
O=S(=O)(Nc1ccc2oc(-c3ccccc3)nc2c1)c1ccc(Cl)c(Cl)c1 | 33 | 35 | 33 | 25 | 22 | > 100 | > 63 | 152 | 79 | > 100 | 55 | 71
